# From PubChem BioAssay
# Compounds with a hit are over-represented: about 3.5% of the library has one in this group of screens.
# RGS4 block: inhibitors of human RGS4. 0.45% of 310,000 active. HEK293 M3R/RGS4 inducible, Fluo-4 calcium flux; stronger effect = higher value; triggered by carbachol at its EC20. B-score at 10 µM. P49798;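 active = B-score, a plate-corrected calcium signal, over three deviations above library mean, with baseline fluorescence within five deviations of library mean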;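 note: RGS4 expression induced by doxycycline in cells with stable M3 receptor; B-score is computed from the integrated fluorescence ratio over baseline after carbachol; higher B-score means a larger calcium signal and so more RGS4 inhibition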
# Target sequence (P49798 whole entry, looked up): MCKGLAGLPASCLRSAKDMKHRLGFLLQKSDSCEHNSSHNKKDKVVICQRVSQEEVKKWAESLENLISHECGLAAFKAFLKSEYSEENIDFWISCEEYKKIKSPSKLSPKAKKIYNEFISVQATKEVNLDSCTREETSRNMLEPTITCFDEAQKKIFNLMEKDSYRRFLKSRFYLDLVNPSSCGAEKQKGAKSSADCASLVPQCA
# MrgX1 agonist: human MrgX1 receptor agonism, primary screen; Q96LB2; MrgX1-HEK293 cells, Fluo-4 calcium fluorescence, agonist mode; stronger effect = higher value; B-score at 10 µM; 0.44% of 310,000 active; AID 588627;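 active = calcium response B-score plate-corrected fluorescence ratio at least 3 library SD, with starting fluorescence B-score inside 5 SD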
# Target sequence (Q96LB2 whole entry, looked up): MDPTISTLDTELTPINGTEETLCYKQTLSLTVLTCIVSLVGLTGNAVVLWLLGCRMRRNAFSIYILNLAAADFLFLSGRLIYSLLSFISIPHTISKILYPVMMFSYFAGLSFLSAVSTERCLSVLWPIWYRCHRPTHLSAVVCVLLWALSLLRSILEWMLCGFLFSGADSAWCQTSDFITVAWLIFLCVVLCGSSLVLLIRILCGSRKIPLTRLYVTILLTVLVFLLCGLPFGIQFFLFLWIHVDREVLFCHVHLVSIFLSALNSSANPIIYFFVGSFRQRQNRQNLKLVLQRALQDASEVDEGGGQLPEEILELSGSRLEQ
#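 Material – MrgX1-expressing HEK293 cells · Input – 15,000 cells seeded per well · Dosing – compound as first of three additions · Times – overnight seeding, then 1 h dark dye loading · Measured by – kinetic Fluo-4 NW fluorescence of intracellular calcium · Read-out – B-scored fluorescence response ratio · Benchmarks – positive and negative control wells on each plate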
# MrgX1 allo act: human MrgX1 positive allosteric modulation, primary screen | MrgX1-HEK293, Fluo-4 calcium flux, FDSS; stronger effect = higher value | B-score at 10 µM | 0.63% of 310,000 active | AID 588675;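 active = plate-corrected calcium response at least 3 library SD above typical, normal starting fluorescence, not activating the receptor alone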;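 note: compound read alongside a low EC10 to EC30 dose of BAM8-22 agonist; peak minus trough fluorescence over baseline measured at the second addition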
# RGS4 pot: potentiators or activators of RGS4. 0.92% of 310,000 active. HEK293 M3R/inducible RGS4, carbachol calcium flux Fluo4; stronger effect = lower value. B-score at 10 µM;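 active = B-score of the integrated calcium signal more than 4 SD below the library mean, with starting fluorescence not abnormally high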;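 note: negative B-score means reduced calcium response which marks RGS4 activation or potentiation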
#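 Also added: carbachol at ECmax as muscarinic agonist stimulus; Assay system: HEK293 cells with stable M3R and inducible RGS4; Timing: overnight RGS4 induction, 30 min dye load 37 °C, 20 min compound RT; Measured by: Fluo4-AM (2 µM) calcium-flux fluorescence, kinetic read.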
# MrgX1 antagonist: blocks BAM8-22 activation of human MrgX1 receptor. Q96LB2. MRGX1-HEK293 calcium flux, Fluo-4, BAM8-22 antagonism; stronger effect = lower value. B-score at 10 µM. 1.3% of 310,000 active. AID 588676;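 active = calcium-response B-score plate-corrected more than 3 library SD below zero, starting fluorescence within 5 deviations, no agonist response on first addition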;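 note: peak minus trough fluorescence over baseline after final BAM8-22 challenge near maximal dose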
# Numbers without * were called inactive; i = inactive; . = no result shown.
SMILES,RGS4 block,MrgX1 agonist,MrgX1 allo act,RGS4 pot,MrgX1 antagonist
CCc1nc(SCC(=O)c2ccccc2)c2c(=O)n(C)c(=O)n(C)c2n1,i,i,i,i,i
COc1ccc([N+](=O)[O-])c(S(=O)(=O)c2ccccc2)n1,i,i,i,i,-6.2*
O=C(O)CC(Sc1n[nH]c(=S)s1)C(=O)O (configuration not stated),i,i,i,i,i
COc1ccc(-c2cc(C(F)(F)F)c3c(n2)sc2c(O)cc(=O)[nH]c23)c(OC)c1,i,39*,i,i,i
O=C1CCC2S/C(=C/Nc3ccc(C(F)(F)F)cc3)C(=O)N12 (configuration not stated),i,i,i,i,-4.8*
COC(=O)CN1C(=S)N(c2ccc(OC)cc2)C(=O)/C1=C/c1ccc(N2CCOCC2)cc1,i,i,i,i,-6.1*
Cc1ccc2oc(C(Cl)(Cl)Cl)cc(=O)c2c1,i,i,i,i,i
O=C(NC1CCN(C(=S)Nc2ccc(F)cc2)CC1)c1ccco1,i,i,i,i,i
Cc1cc(N/N=C/c2cccc(Cl)c2)nc(NCc2ccccc2)n1,i,i,i,-7.7*,i
CCNc1c(C(=O)O)ccc2c1C(=O)c1ccccc1C2=O,i,i,i,i,i
O=C(N/N=C/c1cc(Br)c(Br)o1)c1cccnc1,i,i,i,i,-6*
Cc1ccc(-c2csc(Nc3ccc(C(=O)O)cc3)[n+]2Cc2ccccc2)cc1,i,i,9.1*,i,i
Cc1c(CC(=O)O)c(=O)oc2c(C)c(OCc3ccccc3)ccc12,i,i,i,i,i
CCSc1nnc2n(-c3ccc(OC)cc3)c(=O)c3c4c(sc3n12)CCCC4,i,i,i,i,i
CSc1ccc(S(=O)(=O)NCC(=O)OCC(=O)N2CCCC2=O)cc1[N+](=O)[O-],i,i,i,i,i
CCOc1ccc(NS(=O)(=O)c2ccc3c(c2)n(C)c(=O)n3C)cc1,i,i,i,i,i
CC1=NN(c2ccc(Br)cc2)C(=O)/C1=C/c1ccc(-c2ccccc2C(=O)O)o1,i,i,9.3*,i,i
N#CC(C(N)=O)=C1CCCCC1,i,i,i,i,i
CN(C)CCCN(C(=O)c1ccc(S(=O)(=O)N(C)C2CCCCC2)cc1)c1nc2ccc(Br)cc2s1,i,i,i,-8.7*,i
c1ccc(Oc2cc(-n3cncn3)ncn2)cc1,i,i,i,i,i
CSc1nc(NCC(C)C)c2c3c(sc2n1)CN(C)CC3,i,i,i,-7.4*,i
O=C(N/N=C/c1ccc(-c2ccc(Cl)c(C(=O)O)c2)o1)c1cc2c(ccc3ccccc32)o1,i,i,i,i,-9.8*
O=C(c1ccc(S(=O)(=O)N2CCCCCC2)cc1)N1CCN(c2ccccc2F)CC1,i,i,i,i,i
Cc1ccc(NC(=O)c2ccc([N+](=O)[O-])o2)c(C)c1,i,i,i,i,i
Cc1ccc(S(=O)(=O)N2CCC(C(=O)NC3CC(C)(C)NC(C)(C)C3)CC2)cc1,i,i,i,i,i
SMILES,RGS4 block,MrgX1 agonist,MrgX1 allo act,RGS4 pot,MrgX1 antagonist
CCc1cnccc1CCC(=O)Nc1ccccc1C,i,i,i,i,i
Cc1cc(/C=N\NC(=O)CC(=O)NC2CCCCC2)c(C)n1-c1cccc(Cl)c1Cl,i,i,i,i,-6.3*
Cc1ccc(NC(=O)C(C)OC(=O)c2ccc(NC(=O)CC#N)cc2)cc1S(=O)(=O)N1CCOCC1 (configuration not stated),i,i,i,i,-4.5*
CN(C)c1ccc(/C=C(/C#N)C(=O)NCc2ccccc2)o1,i,i,i,i,-4.9*
COc1cccc(C(=O)Nc2sc3c(c2C#N)CCN(C(C)=O)C3)c1,i,i,i,i,i
COc1ccc(/C=N/NC(=O)c2ccc3ccccc3c2)cc1OS(=O)(=O)c1ccc(NC(C)=O)cc1,i,i,i,-9.3*,i
COc1ccc(OC)c(S(=O)(=O)N2CCC(C(=O)N3CCCC3)CC2)c1,i,i,i,i,i
CC(C)CN=Cc1c(O)c([N+](=O)[O-])cc2oc3c(c12)CCCC3,i,i,i,i,-6.2*
CCN(CC)CCNC(=O)c1ccc(NC(=O)c2cn(-c3ccc(F)cc3)nc2-c2cccc(OC)c2)cc1,i,i,i,-11*,i
CCOC(=O)CCS(=O)(=O)c1ccc(-c2ccc(S(=O)(=O)CCC(=O)OCC)cc2)cc1,i,i,i,i,-7.1*
CN1CCC(=O)N(CCOc2ccccc2)CC1,i,i,i,i,i
Cn1c(O)c(N=NC(=O)CNC(=O)c2cccnc2)c2ccccc21,i,i,i,i,i
Cc1ccc(Cn2ncc3c(N4CCN(c5ccc(C)cc5)CC4)ncnc32)cc1,i,i,i,i,i
Cc1ccc(N=Nc2c(N)n[nH]c2N)cc1,i,i,i,i,i
CCOC(=O)C1(Cc2ccccc2C)CCCN(S(=O)(=O)CC)C1 (configuration not stated),i,i,i,i,i
O=C(COc1cccc(Cl)c1)NNC(=S)Nc1ccccc1,i,i,8.7*,i,i
COc1ccc(NC(=O)c2cc(C)no2)cc1,i,i,i,i,i
Cc1ccccc1-c1nc(CS(=O)CC(=O)NCc2ccccc2)c(C)o1 (configuration not stated),i,i,i,i,i
CCCCCc1ccc(OCCCC[n+]2ccccc2)c(CCCCC)c1,i,i,i,-7.8*,i
CC1CCc2c(C(=O)NCc3ccccn3)csc2C1 (configuration not stated),i,i,i,i,i
CCOC(=O)c1cnc(Nc2nc3ccccc3o2)nc1CSC(=S)N(CC)CC,i,i,i,i,i
O=C1/C(=C/c2ccc(O)c(O)c2)SC(=S)N1Nc1ccccc1,i,.,.,i,.
